Results from ChEMBL document CHEMBL4316637, “Highly Modified Lanostane Triterpenes from Fruiting Bodies of the Basidiomycete Tomophagus sp” (J Nat Prod, 2019).
pIC50: −log10 of the molar value. In brackets after ≈: the same amount, converted by molar mass.

Legend:
Plasmodium falciparum = assay: Antimalarial activity against Plasmodium falciparum K1 infected in human type A+ erythrocytes incubated for 24 hrs followed by [G-3H]-hypoxanthine incorporation and measured after 18 hrs by liquid scintillation counting method; assay type: functional, organism-based
In short: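 P. falciparum K1 (multidrug-resistant strain), tested in duplicate with the microculture radioisotope technique; IC50 derived.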

[1] = tested on: Mycobacterium tuberculosis; assay: Antitubercular activity against Mycobacterium tuberculosis H37Ra by GFP based microplate assay; assay type: functional
In short: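 Whole-cell assay on M. tuberculosis H37Ra growth, read by green fluorescent protein signal in microplates; activity given as MIC in μg/mL.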

Vero = assay: Cytotoxicity against African green monkey Vero cells by GFP based microplate assay; assay type: cell-based; settings: Chlorocebus sabaeus
In short: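 Vero cells (nonmalignant African green monkey kidney […]) tested with a green fluorescent protein microplate assay.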

SMILES | pIC50 (Plasmodium falciparum) | MIC [1] [µg/mL] | pIC50 (Vero)
CC1=CC[C@@]2(OC1=O)O[C@H]1O[C@H]3C[C@@]14[C@H](CC[C@@]4(C)C1=C3C=C3C=CC(=O)OC(C)(C)[C@@H]3CC1)[C@@H]2C | < 4.70 | > 50 | < 3.99
CC(=O)O[C@@H]1C[C@H]([C@H](C)[C@H]2OC(=O)C(C)=C[C@@H]2O)[C@@]2(C)CC(=O)C3=C(CC[C@@H]4C(=C3)C=CC(=O)OC4(C)C)[C@]12C | < 4.74 | > 50 | < 4.05
Cc1c2ccncc2c(C)c2c1[nH]c1ccccc12 [ELLIPTECINE] |  |  | 5.51
CC(=O)O[C@]12CCC(=O)OC(C)(C)[C@@H]1CCC1=C2CC[C@]2(C)[C@@H]([C@H](C)[C@@H]3CC=C(C)C(=O)O3)CC[C@@]12C | < 4.72 | > 50 | < 4.02
CC1=CC[C@@H]([C@@H](C)[C@H]2CC[C@@]3(C)C4=CC[C@H]5C(C)(C)OC[C@@]5(CCC(=O)O)C4=CC[C@]23C)OC1=O | 5.29 | > 50 | < 3.98
CC(=O)OC[C@]12CCC(=O)C(C)(C)[C@@H]1CCC1=C2CC[C@]2(C)[C@@H]([C@H](C)[C@@H]3CC=C(C)C(=O)O3)CC[C@@]12C | < 4.70 | > 50 | < 4.01
CC(=O)[C@H]1C[C@@H](O)[C@@]2(C)C3=C(C=C4C=CC(=O)OC(C)(C)[C@@H]4CC3)CC[C@]12C | < 4.59 | > 50 | < 3.89
CC(=O)O[C@@H]1C[C@H]([C@H](C)[C@@H]2CC=C(C)C(=O)O2)[C@@]2(C)CCC3=C(CC[C@@H]4C(=C3)C=CC(=O)OC4(C)C)[C@]12C | 4.74 | > 50 | 4.96
CC(=O)O[C@@H]1C[C@H]([C@H](C)[C@H]2OC(=O)C(C)=C[C@@H]2O)[C@@]2(C)C[C@H](O)C3=C(CC[C@@H]4C(=C3)C=CC(=O)OC4(C)C)[C@]12C | < 4.74 | > 50 | < 4.05
CC1=CC[C@@H]([C@@H](C)[C@H]2CC[C@@]3(C)C4=C(CC[C@]23C)C[C@@]2(O)C=CC(=O)OC(C)(C)[C@@H]2CC4)OC1=O | 4.72 | > 50 | 4.35
CC(=O)[C@H]1C[C@@H](O)[C@@]2(C)C3=C(C=C4C=CC(=O)OC(C)(C)[C@@H]4CC3)[C@@H](O)C[C@]12C | < 4.60 | > 50 | < 3.90
CC1=CC[C@@H]([C@@H](C)[C@H]2C[C@@H](O)[C@@]3(C)C4=C(C=C5C=CC(=O)O[C@@]5(C(C)(C)O)CC4)CC[C@]23C)OC1=O | < 4.70 | > 50 | < 4.00
COC(=O)CC[C@]1(COC(C)=O)C2=CC[C@]3(C)[C@@H]([C@H](C)[C@@H]4CC=C(C)C(=O)O4)CC[C@@]3(C)C2=CC[C@H]1C(C)(C)O | 5.09 | 50 (≈ 89.8 µM) | 4.49
NNC(=O)c1ccncc1 [ISONIAZID] |  | 0.047 (≈ 0.343 µM) | 
CC(=O)OC[C@]12CC[C@H](O)C(C)(C)[C@@H]1CCC1=C2CC[C@]2(C)[C@@H]([C@H](C)[C@H]3OC(=O)C(C)=C[C@@H]3O)CC[C@@]12C | 5.18 | > 50 | 4.47
CC1=CC[C@@H]([C@@H](C)[C@H]2CC[C@@]3(C)[C@@]45CC[C@@H](C(C)(C)O4)[C@]4(CCC(=O)OC4)C5=CC[C@]23C)OC1=O | < 4.68 | > 50 | 4.01
CC(=O)OC[C@]12CC[C@H](O)C(C)(C)[C@@H]1CCC1=C2CC[C@]2(C)[C@@H]([C@H](C)[C@@H]3CC=C(C)C(=O)O3)CC[C@@]12C | < 4.70 | > 50 | < 4.01
CC(=O)O[C@@H]1C[C@H]([C@H](C)[C@@H]2CC=C(C)C(=O)O2)[C@@]2(C)CCC3=C(CC[C@]4(C(C)(C)O)OC(=O)C=CC4=C3)[C@]12C | < 4.72 | > 50 | 4.48
CC1=C[C@H](O)[C@@H]([C@@H](C)[C@H]2CC[C@@]3(C)C4=C(CC[C@]23C)[C@@]2(C)CC[C@H](O)C(C)(C)[C@@H]2CC4)OC1=O | < 4.68 | > 50 | 4.44
CC(=O)O[C@]12CCC(=O)OC(C)(C)[C@@H]1CC=C1[C@]3(C)CC[C@H]([C@H](C)[C@@H]4CC=C(C)C(=O)O4)[C@@]3(C)C[C@H]3O[C@@]132 | < 4.74 | > 50 | < 4.04

SMILES | pIC50 (Plasmodium falciparum) | MIC [1] [µg/mL] | pIC50 (Vero)
CC1=CC[C@]2(OC1=O)O[C@H]1O[C@H]3C[C@@]14[C@H](CC[C@@]4(C)C1=C3C=C3C=CC(=O)OC(C)(C)[C@@H]3CC1)[C@@H]2C | < 4.70 | > 50 | < 3.99
CC1=CC[C@@H]([C@@H](C)[C@H]2CC[C@@]3(C)C4=C(CC[C@]23C)[C@@]2(CO)CC[C@H](O)C(C)(C)[C@@H]2CC4)OC1=O | < 4.68 | > 50 | < 3.97
CC1=CC[C@@H]([C@@H](C)[C@H]2C[C@@H](O)[C@@]3(C)C4=C(C=C5C=CC(=O)OC(C)(C)[C@@H]5CC4)[C@@H](O)C[C@]23C)OC1=O | < 4.70 | > 50 | < 4.00
CC(=O)O[C@@H]1C[C@H]([C@H](C)[C@@H]2CC=C(C)C(=O)O2)[C@@]2(C)CC(=O)C3=C(CC[C@@H]4C(=C3)C=CC(=O)OC4(C)C)[C@]12C | 5.00 | 50 (≈ 93.2 µM) | 4.04
CC(=O)O[C@@H]1C[C@H]([C@H](C)[C@@H]2CC=C(C)C(=O)O2)[C@@]2(C)C[C@H](O)C3=C(CC[C@@H]4C(=C3)C=CC(=O)OC4(C)C)[C@]12C | < 4.72 | > 50 | 4.47
CC1=CC[C@@H]([C@@H](C)[C@H]2C[C@@H](O)[C@@]3(C)C4=C(C=C5C=CC(=O)OC(C)(C)[C@@H]5CC4)CC[C@]23C)OC1=O | 4.92 | 50 (≈ 104 µM) | 4.38
CC1=CC[C@@H]([C@@H](C)[C@H]2CC[C@@]3(C)C4=C(CC[C@]23C)[C@@]2(C)[C@H](O)C[C@H](O)C(C)(C)[C@@H]2CC4)OC1=O | < 4.68 | > 50 | < 3.97
COC(=O)CC[C@]1(COC(C)=O)C2=CC[C@]3(C)[C@@H]([C@H](C)[C@H]4OC(=O)C(C)=C[C@@H]4O)CC[C@@]3(C)C2=CC[C@H]1C(C)(C)O | 5.20 | > 50 | 4.49
CC(=O)OC(C)(C)[C@@H]1CC=C2C(=CC[C@]3(C)[C@@H]([C@H](C)[C@@H]4CC=C(C)C(=O)O4)CC[C@@]23C)[C@@]12CCC(=O)OC2 | 5.11 | 50 (≈ 95.3 µM) | 4.42
CC1=C[C@H](O)[C@@H]([C@@H](C)[C@H]2C[C@@H](O)[C@@]3(C)C4=C(C=C5C=CC(=O)OC(C)(C)[C@@H]5CC4)CC[C@]23C)OC1=O | < 4.70 | > 50 | 4.41
COC(=O)CC[C@]1(COC(C)=O)C2=C(CC[C@H]1C(C)(C)O)[C@]1(C)CC[C@H]([C@H](C)[C@@H]3CC=C(C)C(=O)O3)[C@@]1(C)CC2 | 4.82 | 12.5 (≈ 22.4 µM) | 4.96
CC(=O)O[C@@H]1C[C@H]([C@H](C)[C@@H]2CC=C(C)C(=O)O2)[C@@]2(C)C[C@H](O)C3=C(CC[C@H]4C(C)(C)OC(=O)C=C[C@]45O[C@@H]35)[C@]12C | < 4.74 | > 50 | < 4.05
CC(=O)O[C@]12CCC(=O)OC(C)(C)[C@@H]1CCC1=C2CC[C@]2(C)[C@@H]([C@H](C)[C@H]3OC(=O)C(C)=C[C@@H]3O)CC[C@@]12C | < 4.74 | > 50 | < 4.04
CC(=O)O[C@@H]1C[C@H]([C@H](C)[C@@H]2CC=C(C)C(=O)O2)[C@@]2(C)CCC3=C(CC[C@@H]4C(=CCC(=O)OC4(C)C)C3)[C@]12C | 4.92 | > 50 | 4.03
CC(=O)OC(C)(C)[C@@H]1CC=C2C(=CC[C@]3(C)[C@@H]([C@H](C)[C@H]4OC(=O)C(C)=C[C@@H]4O)CC[C@@]23C)[C@@]12CCC(=O)OC2 | < 4.74 | > 50 | < 4.04
CC1=CC[C@@H]([C@@H](C)[C@H]2CC[C@@]3(C)C4=C(CC[C@]23C)[C@@]2(C)CC[C@H](O)C(C)(C)[C@@H]2CC4)OC1=O | < 4.66 | > 50 | < 3.96
CC(=O)O[C@@H]1C[C@H]([C@H](C)[C@H]2OC(=O)C(C)=C[C@@H]2O)[C@@]2(C)CCC3=C(CC[C@@H]4C(=C3)C=CC(=O)OC4(C)C)[C@]12C | 5.15 | 50 (≈ 92.8 µM) | 4.66
CC1=CC[C@@H]([C@@H](C)[C@H]2CC[C@@]3(C)C4=C(C=C5C=CC(=O)OC(C)(C)[C@@H]5CC4)CC[C@]23C)OC1=O | 4.74 | > 50 | < 3.97
CC(=O)OC[C@@]1(CCC(=O)O)C2=CC[C@]3(C)[C@@H]([C@H](C)[C@@H]4CC=C(C)C(=O)O4)CC[C@@]3(C)C2=CC[C@H]1C(C)(C)O | 5.26 | > 50 | 4.06
C[C@H]1[C@@H](O)O[C@@H]2O[C@@]3(C)CC[C@H]4[C@H](C)CC[C@@H]1[C@@]24OO3 [ARTENIMOL] | 8.55 |  | 
